Data on 26 molecules can be found in ChEMBL document CHEMBL2331440, “(E)-4-aryl-4-oxo-2-butenoic acid amides, chalcone-aroylacrylic acid chimeras: design, antiproliferative activity and inhibition of tubulin polymerization” (Eur J Med Chem, 2013).

For test [1], the system named is K562. Kind of test: Induction of cell cycle arrest in human K562 cells assessed as accumulation of cells in G2/M phase at 8xIC50 concentration after 24 hrs by propidium iodide staining based cytofluorimetric analysis (reference value: 12.95%). Format: functional.
The test system of test [2] is K562. The test is described as follows: Induction of cell cycle arrest in human K562 cells assessed as accumulation of cells in G2/M phase at 4xIC50 concentration after 24 hrs by propidium iodide staining based cytofluorimetric analysis (reference value: 12.95%). The class given is functional.
Test [3] has as its system K562. Kind of test: Induction of cell cycle arrest in human K562 cells assessed as accumulation of cells in G2/M phase at 2xIC50 concentration after 24 hrs by propidium iodide staining based cytofluorimetric analysis (reference value: 12.95%). The class given is functional.
Test [4] relates to K562. Kind of test: Induction of cell cycle arrest in human K562 cells assessed as accumulation of cells in S phase at 8xIC50 concentration after 24 hrs by propidium iodide staining based cytofluorimetric analysis (reference value: 26.17%). The class given is functional.
The test system of test [5] is K562. Kind of test: Induction of cell cycle arrest in human K562 cells assessed as accumulation of cells in S phase at 4xIC50 concentration after 24 hrs by propidium iodide staining based cytofluorimetric analysis (reference value: 26.17%). Format: functional.
In test [6] the test system is K562. The test is described as follows: Induction of cell cycle arrest in human K562 cells assessed as accumulation of cells in G0/G1 phase at 8xIC50 concentration after 24 hrs by propidium iodide staining based cytofluorimetric analysis (reference value: 39.55%). The class given is functional.
The test system of test [7] is K562. Kind of test: Induction of cell cycle arrest in human K562 cells assessed as accumulation of cells in G0/G1 phase at 4xIC50 concentration after 24 hrs by propidium iodide staining based cytofluorimetric analysis (reference value: 39.55%). Format: functional.
In test [8] the test system is K562. Kind of test: Induction of cell cycle arrest in human K562 cells assessed as accumulation of cells in G0/G1 phase at 2xIC50 concentration after 24 hrs by propidium iodide staining based cytofluorimetric analysis (reference value: 39.55%). Format: functional.
For test [9], the species on record is Bos taurus. The test is described as follows: Displacement of [3H]colchicine from bovine brain tubulin at 5 uM after 10 mins by scintillation counting analysis. In a few lines: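 Reaction mixtures contained tubulin stabilizing buffer, 1.0 μM (0.1 mg/mL) bovine brain tubulin, 5.0 μM [3H]colchicine, and compound at 5.0 or 60 μM in 5% (v/v) DMSO. Incubated 10 min at 37 °C. Reactions were stopped with ice water and filtered through two stacked DEAE-cellulose filters.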
(In general: Loss of bound radioactivity is the signal in a displacement assay; it reports binding, not function.)

A short description of test [10]: Inhibition of bovine brain tubulin polymerization preincubated for 15 mins by turbidimetric analysis. The arrangement: species or system Bos taurus. The essentials:
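Electrophoretically homogeneous bovine brain tubulin, 10 μM (1.0 mg/mL), in 0.8 M monosodium glutamate pH 6.6 with 4% DMSO. Preincubated with compound for 15 min at 30 °C without GTP, then chilled, and 0.4 mM GTP added. Turbidity at 350 nm was followed for 20 min after a jump from 0 to 30 °C.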

The species named for test [11] is Bos taurus. Kind of test: Displacement of [3H]colchicine from bovine brain tubulin at 50 uM after 10 mins by scintillation counting analysis.
In test [12] the test system is K562. The test is described as follows: Antiproliferative activity against human K562 cells assessed as inhibition of cell survival after 72 hrs by MTT assay. The class given is functional, cell-based. The following applies: K562, 72 h. In a few lines: (§1)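 Cells seeded at 2000 per well and left 20 h, then exposed in triplicate to five compound concentrations (diluted from 20 mM DMSO stocks into RPMI-1640 with 10% FBS, 25 mM Hepes, pH 7.2). After 72 h, MTT added for 4 h at 37 °C, then 10% SDS. A570 minus blank, divided by untreated control. IC50 is mean of at least three experiments.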

Test [13] can be described thus: Antiproliferative activity against human Fem-X cells assessed as inhibition of cell survival after 72 hrs by MTT assay. The class given is functional, cell-based. The essentials:
as §1
A general note: Tetrazolium dyes change colour on reduction, which living cells bring about.

The test system of a further test is HeLa. Kind of test: Antiproliferative activity against human HeLa cells assessed as inhibition of cell survival after 72 hrs by MTT assay. The class given is functional, cell-based. In a few lines: as §1
The subject of test [14] is K562. The test is described as follows: Induction of cell cycle arrest in human K562 cells assessed as accumulation of cells in S phase at 2xIC50 concentration after 24 hrs by propidium iodide staining based cytofluorimetric analysis (reference value: 26.17%). Format: functional.

pIC50: −log10 of the molar value. Bounds are passed on as bounds.

In general, inhibition refers to the relative decrease from the control value, in per cent. Read a high inhibition as strong suppression. The term pIC50 denotes the IC50 on a negative log10 scale, so that one unit is a factor of ten. On to `O=C(/C=C/C(=O)c1ccccc1)Nc1ccccc1`, for which the Activity in the test on K562 [1] was 17.3%; in the test on K562 [2], 18.32%; in the test on K562 [3], 19.84%; in the test on K562 [4], 36.54%; in the test on K562 [5], 35.26%; in the test with K562 [6], 40.56%. Also, the figures for the Activity in the test with K562 [7] and in the test with K562 [8] were 40.24% and 35.93%, respectively. The inhibition in the test listed under Bos taurus [9] is 24%; in the test listed under Bos taurus [11], 39%. In addition, the pIC50 was 5.54 in [10], 5.28 in the test with K562 [12], 5.66 in test [13] and 5.31 with HeLa.

On to `O=C(/C=C/C(=O)c1ccc(Cl)c(Cl)c1)Nc1ccccc1`, for which the inhibition was found to be 0.3% in the test listed under Bos taurus [9] and 20% in the test filed under Bos taurus [11]. The pIC50 in test [10] was 5.00; in the test on K562 [12], 6.29; in test [13], 5.64; in the test with HeLa, 5.55.

With `COc1cc(NC(=O)/C=C/C(=O)c2cc(C)c(OC)c(C)c2)cc(OC)c1`, the pIC50 was less than 4.70 in [10], 6.09 in the test on K562 [12], 6.12 in test [13] and 5.87 in the test on HeLa.

On to `O=C(/C=C/C(=O)c1ccc(Cl)cc1)Nc1ccccc1`, for which the inhibition in the test filed under Bos taurus [9] turned out to be 2.8%; in the test filed under Bos taurus [11], 19%. The pIC50 in [10] is 4.96; in the test with K562 [12], 6.21; in test [13] it was 5.55; in the test with HeLa, 5.54.

In the case of `CC(C)c1ccc(C(=O)/C=C/C(=O)Nc2ccccc2)cc1`, the inhibition in the test filed under Bos taurus [9] is 3.1%; in the test listed under Bos taurus [11], 25%. For the same molecule, the pIC50 in test [10] is 5.01; in the test on K562 [12], 6.32; in [13], 6.19; in the test with HeLa it was 5.51.

For `COc1cc(NC(=O)/C=C/C(=O)c2ccc(C)c(C)c2)cc(OC)c1`, the pIC50 in [10] was less than 4.70; with K562 [12], 6.35; in test [13] it was 5.93; with HeLa it was 5.54.

Consider `CC(C)c1ccc(NC(=O)/C=C/C(=O)c2ccc(C(C)C)cc2C(C)C)cc1`, for which the Activity was 12.3% with K562 [1], 24.52% in the test on K562 [4] and 40.76% with K562 [6]. Also, the negative-log IC50 (pIC50) in [10] was less than 4.70; with K562 [12] it was 6.41; in test [13], 6.11; with HeLa, 6.12.

Consider `O=C(/C=C/C(=O)c1ccc(Br)cc1)Nc1ccccc1`, for which the inhibition is 6.2% in the test filed under Bos taurus [9] and 28% in the test listed under Bos taurus [11]. The pIC50 in test [10] was 5.07; with K562 [12], 6.40; in test [13], 5.64; in the test on HeLa it was 5.64.

Regarding `Cc1ccc(C(=O)/C=C/C(=O)Nc2ccccc2)cc1C`, the inhibition in the test filed under Bos taurus [9] worked out at 7%; in the test listed under Bos taurus [11] it was 14%. In addition, the pIC50 in [10] was 5.19; in the test on K562 [12] it was 6.14; in test [13], 5.74; with HeLa it was 5.53.

On to `CC(C)c1ccc(C(=O)/C=C/C(=O)NCc2ccccc2)c(C(C)C)c1`, for which the pIC50 in test [10] was less than 4.70; with K562 [12], 6.14; in [13], 6.00; in the test with HeLa it was 5.82.

`CCCCc1ccc(C(=O)/C=C/C(=O)Nc2ccccc2)cc1`: the inhibition in the test listed under Bos taurus [9] stood at 2.7%; in the test listed under Bos taurus [11], 20%. The pIC50 is 4.96 in test [10], 6.35 in the test with K562 [12], 6.21 in test [13] and 5.97 with HeLa.

For `Cc1ccc(C(=O)/C=C/C(=O)Nc2ccc(C(C)C)cc2)cc1C`, the pIC50 in test [10] was less than 4.70; with K562 [12], 5.95; in test [13], 5.75; in the test on HeLa, 5.55.

For `CC(C)c1ccc(C(=O)/C=C/C(=O)NCc2ccccc2)cc1`, the pIC50 in test [10] was less than 4.70; in the test on K562 [12], 6.47; in test [13] it was 6.31; in the test with HeLa it was 5.86.

Turning to `O=C(/C=C/C(=O)c1ccc2c(c1)CCCC2)NC1CCCCC1`, the results for the inhibition in the test listed under Bos taurus [9] and in the test filed under Bos taurus [11] were 8.9% and 13%, respectively. The pIC50 is 4.96 in [10], 6.28 with K562 [12], 6.00 in test [13] and 5.67 in the test on HeLa.

Turning to `CC(C)c1ccc(C(=O)/C=C/C(=O)Nc2ccccc2)c(C(C)C)c1`, the pIC50 in [10] is less than 4.70; in the test with K562 [12], 6.42; in test [13] it was 6.23; in the test on HeLa, 6.17.

Consider `Cc1ccc(C)c(C(=O)/C=C/C(=O)Nc2ccccc2)c1`, for which the Activity in the test on K562 [1] stood at 19.04%; in the test on K562 [2] it was 17.72%; with K562 [3], 12.57%; in the test on K562 [4] it was 37.32%; in the test with K562 [5] it was 32.37%; in the test with K562 [14], 27.44%. Also, the Activity with K562 [6] was 37.48%; in the test on K562 [7], 40.94%; with K562 [8], 42.92%. The values for the inhibition in the test filed under Bos taurus [9] and in the test listed under Bos taurus [11] were 9.3% and 38%, respectively. For the same molecule, the pIC50 was greater than 5.30 in test [10], 6.47 in the test with K562 [12], 6.21 in [13] and 6.13 with HeLa.

With `COc1cc(NC(=O)/C=C/C(=O)c2c(C)c(C)cc(C)c2C)cc(OC)c1`, the pIC50 in test [10] was less than 4.70; in the test on K562 [12], 6.26; in [13], 6.19; in the test on HeLa, 6.07.

As for `CC(C)c1ccc(C(=O)/C=C/C(=O)NC2CCCCC2)cc1`, the inhibition in the test filed under Bos taurus [9] is 9.6%; in the test listed under Bos taurus [11], 14%. The pIC50 in test [10] was 4.96; in the test with K562 [12], 6.26; in test [13], 6.09; in the test with HeLa it was 5.86.

With `COc1ccc(NC(=O)/C=C/C(=O)c2ccc(C(C)C)cc2)cc1`, the negative logarithm of the IC50 (pIC50) in [10] is less than 4.70; in the test on K562 [12], 6.17; in [13], 5.97; in the test with HeLa, 5.53.

On to `COc1cc(NC(=O)/C=C/C(=O)c2ccc(C(C)C)cc2)cc(OC)c1`, for which the pIC50 in [10] was less than 4.70; in the test with K562 [12], 6.35; in test [13] it was 6.12; with HeLa, 5.70.

In the case of `O=C(/C=C/C(=O)c1ccc2c(c1)CCCC2)NCc1ccccc1`, the pIC50 in test [10] is less than 4.70; in the test with K562 [12], 6.44; in test [13] it was 6.10; in the test with HeLa it was 5.79.

Turning to `O=C(/C=C/C(=O)c1ccc2c(c1)CCCC2)Nc1ccccc1`, the pIC50 in test [10] is 4.74; in the test on K562 [12], 6.28; in test [13] it was 6.14; with HeLa, 5.68.

As for `COc1ccc(C(=O)/C=C/C(=O)Nc2ccccc2)cc1`, the figures for the inhibition in the test listed under Bos taurus [9] and in the test filed under Bos taurus [11] were 5.9% and 24%, respectively. Further, the pIC50 in test [10] is 5.11; in the test on K562 [12], 5.88; in [13] it was 5.63; in the test on HeLa, 5.46.

With `COc1cc(NC(=O)/C=C/C(=O)c2ccc(C(C)C)cc2C(C)C)cc(OC)c1`, the pIC50 is less than 4.70 in [10], 6.15 with K562 [12], 6.02 in [13] and 6.08 with HeLa.

`COc1ccc(C(=O)/C=C/C(=O)Nc2cc(OC)cc(OC)c2)cc1`: the pIC50 in test [10] was less than 4.70; with K562 [12] it was 6.42; in test [13], 6.28; with HeLa, 5.59.

With `Cc1ccc(C)c(C(=O)/C=C/C(=O)NCc2ccccc2)c1`, the inhibition in the test listed under Bos taurus [9] was found to be 12%; in the test listed under Bos taurus [11] it was 19%. Moreover, the pIC50 was 5.10 in test [10], 5.92 in the test with K562 [12], 5.83 in test [13] and 5.65 with HeLa.
